This is a sample that favours compounds with a hit; in the whole collection about 5.4% have one here.
CSC inhib: cancer stem cell inhibition; AID 2717; 300,000 compounds, 1.1% hits; cancer stem cell-like cells viability, luminescence; inhibition, % at 7.5 µM; in the data active means inhibition above about 75%; inconclusive means no clear call, values can overlap the other calls; tested in HMLE shEcad cells
aSyn UTR inh: MLPCN primary screen, SNCA 5' untranslated region; AID 1813; inhibition, % (tested at 7.5 µM); 300,000 compounds, 0.82% hits; alpha-synuclein 5'UTR reporter, inhibitor activity; in the data active means inhibition above about 60%; inconclusive means no clear call, values can overlap the other calls;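 further: H4 neuroglioblastoma cells stably carrying SNCA 5'UTR luciferase fusion; 0% = DMSO wells and 100% = positive control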
SKKanGAS inh: blocks kanamycin growth of S. pyogenes SKKanGAS strain. AID 1662. inhibition, % at 7.5 µM. 300,000 compounds, 1.3% hits. BacTiter-Glo, 6 h;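 active means mean replicate score, as percent of positive control median, at least 50; inconclusive means mean below 50 but one replicate at or above 50; inactive means mean and every replicate below 50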;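 further: strain carries kanamycin resistance gene driven by streptokinase promoter and grows in 40 µg/ml kanamycin; loss of luminescence reflects streptokinase promoter inhibition or plain growth inhibition; 0% = median of DMSO wells and 100% = positive control at its reference dose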
Mdm2 MdmX PPI: disrupts the human Mdm2-MdmX interaction. SaOS-2 split-luciferase Mdm2/MdmX complementation, luminescence. O15151+Q00987. inhibition, % at 8 µM. AID 485346. 330,000 compounds, 3% hits;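 active means inhibition of at least 50% at 8 µM in the primary screen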
T cruzi inh: blocks replication of Trypanosoma cruzi; T. cruzi beta-gal in NIH3T3, luminescence, 90 h; AID 1885; inhibition, % (test concentration not listed); 300,000 compounds, 1.4% hits;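 active means mean inhibition across valid replicates above about 55%, limit read from the data; inconclusive means mean below that limit but half or more replicates reach it; inactive means mean below it, under half of replicates reach it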;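 further: signal also drops with host cell toxicity which is not excluded here; 0% = plate median of DMSO wells and 100% = zero luminescence signal; higher percent means less beta-gal luminescence so fewer parasites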
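assay system = mouse NIH/3T3 fibroblasts infected with β-gal-expressing T. cruzi Tulahuen C4 | input = 5,000 NIH/3T3 host cells per well | buffer or medium = DMEM plus 2% FBS | timing = 3 h host attachment, then at least 90 h co-culture | measured by = GalScreen luminescence, 60 min | evaluation = luminescence reflecting intracellular parasite burden, expressed as percent inhibition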
Mdm2 MdmX conf: confirmation of human Mdm2/MdmX interaction inhibitors. shares compounds with Mdm2 MdmX PPI. Mdm2-MdmX binding, luminescent assay. inhibition, % at 8 µM. 10,000 compounds, 55% hits; in the data active means inhibition above about 40%
Full FLuc ctr: full-length luciferase inhibition in Mdm2/MdmX counter-screen; shares compounds with Mdm2 MdmX PPI; SaOS-2 full-length luciferase counterscreen, luminescence; inhibition, % at 8 µM; 6,200 compounds, 77% hits; AID 504607;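 active means mean inhibition at 8 µM reaching about 37%, which flags the compound as non-specific, limit read from the data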;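 further: p53-null SaOS-2 cells with luciferase driven by a doxycycline-inducible promoter; compound on cells about two nights before reading with doxycycline added after day one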
The depositor's hits bear a star.

Results for O=C(/C(C=Nc1ccc(F)cc1)=C(/O)c1ccco1)C(F)(F)F ?
CSC inhib: 9.1; aSyn UTR inh: -112.9; SKKanGAS inh: -1.7; Mdm2 MdmX PPI: -75.2; T cruzi inh: 14.5

Results for Cc1ccc(CSCC(=O)N(C)CC(=O)Nc2c(Cl)cccc2Cl)cc1 ?
CSC inhib: -3.9; aSyn UTR inh: 14.3; SKKanGAS inh: 0.4; Mdm2 MdmX PPI: 9.2; T cruzi inh: -13.6

How did CC1CCN(C(=O)c2ccc(S(=O)(=O)Cc3cccc(F)c3)c([N+](=O)[O-])c2)CC1 do in these assays?
aSyn UTR inh: -39.2; SKKanGAS inh: -2.5; Mdm2 MdmX PPI: 55.8*; T cruzi inh: -5.2; Mdm2 MdmX conf: 49.5*; Full FLuc ctr: 71.7*

Results for Nc1ccc(C(=O)N/N=C\c2cc(N=Nc3cccc4ccccc34)ccc2O)cc1 ?
CSC inhib: 98.1*; aSyn UTR inh: 50.4; SKKanGAS inh: 7.2; Mdm2 MdmX PPI: 57.1*; T cruzi inh: 58.5*; Mdm2 MdmX conf: 67.2*; Full FLuc ctr: 36.2*

What do the screens show for `CCN(CC)c1ccc(S(=O)(=O)N2CCOCC2)cc1NC(=O)c1cc(=O)c2ccccc2o1`?
CSC inhib: -3.3; aSyn UTR inh: 20.3; SKKanGAS inh: 30.6; Mdm2 MdmX PPI: 50.9*; T cruzi inh: 10.4; Mdm2 MdmX conf: 22.8

How did COC(=O)C1=C(C(=O)OC)[C@@H]2N(C)c3ccc(OC)cc3[C@@]23C[C@@H](C(=O)OC)N(C(=O)c2ccc(Br)cc2)C3=N1 do in these assays?
CSC inhib: 34.7; aSyn UTR inh: -8.7; SKKanGAS inh: -0.2; Mdm2 MdmX PPI: 68.6*; T cruzi inh: -2.8; Mdm2 MdmX conf: -1.1

How did C[C@@H]1CC=C[C@H]2[C@H]1C(=O)N(Cc1ccccc1)[C@H]2c1ccc(F)c(Br)c1 do in these assays?
aSyn UTR inh: 16.0; SKKanGAS inh: 36.9; T cruzi inh: 51.3

Results for O=C(N/N=C/c1c(O)ccc2ccccc12)c1ccc(CO)nc1 ?
CSC inhib: 87.1*; aSyn UTR inh: 51.0; SKKanGAS inh: 11.0; Mdm2 MdmX PPI: 69.0*; T cruzi inh: 9.2; Mdm2 MdmX conf: 65.9*; Full FLuc ctr: 36.1*

Results for CCOc1ccccc1OCCCC(=O)Nc1ccc(Cl)c(S(=O)(=O)N2CCOCC2)c1 ?
CSC inhib: 3.4; Mdm2 MdmX PPI: -3.7

How did COc1ccc(/C=C2\Sc3ccc(C(=O)NCCN4CCCCCC4)cc3N(C)C2=O)cc1 do in these assays?
CSC inhib: 7.8; aSyn UTR inh: -25.7; SKKanGAS inh: 19.9; Mdm2 MdmX PPI: 42.5; T cruzi inh: 20.7

What do the screens show for `Fc1cccc2sc(Nc3nc4ccccc4s3)nc12`?
CSC inhib: -4.2; aSyn UTR inh: -308.8; SKKanGAS inh: 15.8; Mdm2 MdmX PPI: -132.1; T cruzi inh: -5.4

How did CC(C)C[C@]1(c2ccccc2)ON(c2ccccc2C(F)(F)F)C1=O do in these assays?
CSC inhib: 39.6; Mdm2 MdmX PPI: 49.5

What do the screens show for `CCN1C(=O)[C@H]2[C@@H](c3ccc(-c4ccc(F)cc4)c(OC)c3)N3CCCC[C@@]3(C(=O)OC)[C@H]2C1=O`?
Mdm2 MdmX PPI: 44.6

What do the screens show for `Cc1nn(Cc2ccccc2Cl)c2sc(C(=O)Nc3ccccc3N3CCOCC3)cc12`?
CSC inhib: 54.3; aSyn UTR inh: 25.3; SKKanGAS inh: 60.2*; Mdm2 MdmX PPI: 55.1*; T cruzi inh: 11.1; Mdm2 MdmX conf: 60.7*; Full FLuc ctr: 61.3*

How did COc1ccc(-c2oc(NC(=O)CCl)c(C#N)c2-c2ccc(OC)cc2)cc1 do in these assays?
CSC inhib: 3.4; aSyn UTR inh: -2.8; SKKanGAS inh: inconclusive; Mdm2 MdmX PPI: 97.8*; T cruzi inh: 20.0; Mdm2 MdmX conf: 64.8*; Full FLuc ctr: 55.4*

Results for Nc1nc(C(=O)N2CCOCC2)nn1S(=O)(=O)c1ccc(Cl)cc1 ?
CSC inhib: -4.3; aSyn UTR inh: 0.5; SKKanGAS inh: -5.4; Mdm2 MdmX PPI: 7.8; T cruzi inh: -14.2

How did CC(C)Cn1c(N)c(C(=O)NCC2CCCO2)c2nc3ccccc3nc21 (stereo unspecified) do in these assays?
CSC inhib: 4.9; aSyn UTR inh: 41.0; SKKanGAS inh: 4.9; Mdm2 MdmX PPI: 52.2*; T cruzi inh: 8.3; Mdm2 MdmX conf: 21.4

High-throughput results (PubChem BioAssay)
